CHRM5 agonist – agonists of human muscarinic M5 receptor (CHRM5); P08912; CHO-K1 hM5 cells, Fluo-8 calcium fluorescence; 0% DMSO wells, 100% maximal acetylcholine response; activation, % at 3 µM; 360,000 compounds, 0.19% hits;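 active = activation above the run's mean over test compounds plus 3 SD, cut at about 23% in these data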;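 also: signal is peak over basal fluorescence ratio across the kinetic read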
Target sequence (P08912 whole entry, looked up): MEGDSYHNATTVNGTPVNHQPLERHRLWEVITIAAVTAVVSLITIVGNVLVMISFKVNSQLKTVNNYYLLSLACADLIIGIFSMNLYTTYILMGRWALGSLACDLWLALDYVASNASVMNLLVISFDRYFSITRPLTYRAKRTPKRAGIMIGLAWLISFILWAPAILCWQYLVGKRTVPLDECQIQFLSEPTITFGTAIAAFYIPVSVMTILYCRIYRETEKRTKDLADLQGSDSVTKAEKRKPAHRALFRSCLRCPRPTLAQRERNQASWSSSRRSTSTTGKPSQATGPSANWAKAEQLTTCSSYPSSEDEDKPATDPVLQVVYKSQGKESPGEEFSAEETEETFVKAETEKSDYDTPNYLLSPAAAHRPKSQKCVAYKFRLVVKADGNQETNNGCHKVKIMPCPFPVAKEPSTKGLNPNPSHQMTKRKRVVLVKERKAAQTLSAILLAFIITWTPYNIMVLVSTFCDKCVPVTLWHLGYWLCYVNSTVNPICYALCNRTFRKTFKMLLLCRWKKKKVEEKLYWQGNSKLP
CHRM5 antagonist – antagonists of human muscarinic M5 receptor (CHRM5); 360,000 compounds, 0.59% hits; inhibition, % at 3 µM; CHO-hM5 cells, Fluo-8 calcium fluorescence, ACh EC80; AID 624040; P08912;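 active = inhibition above a per-plate cutoff, the mean of that plate's test compounds plus 3 SD, cut at about 27% in these data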;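 also: 0% = acetylcholine EC80 with DMSO and 100% = DMSO without agonist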
CHRM1 PAM – human CHRM1 positive allosteric modulation | P11229 | CHO-K1 hM1, Fluo-8 calcium fluorescence, ACh EC20; 0% = ACh EC20, 100% = maximal ACh | activation, % at 3 µM | 360,000 compounds, 0.088% hits; in the data active = activation above about 19%, passing the limit was not always enough
CHRM1 agonist – activates human CHRM1 receptor | P11229 | CHO-K1 hM1, Fluo-8 calcium fluorescence, agonist mode; 0% DMSO, 100% acetylcholine EC100 | activation, % at 3 µM | 360,000 compounds, 0.33% hits;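 active = activation above the run's mean compound activation plus 3 SD, cut at about 16% in these data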;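 also: peak over basal fluorescence ratio within a 140 s kinetic read after compound addition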
M5 PAM – CHRM5 positive allosteric modulation | 360,000 compounds, 0.3% hits | activation, % at 3 µM | P08912 | AID 624038 | CHO-K1 hM5, Fluo-8 calcium, ACh EC20 PAM; 0% = ACh EC20, 100% = ACh EC100;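 active = activation above the run cutoff, the mean activation of all test compounds plus 3 SD, cut at about 18% in these data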
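Assay system – human M5 receptor in CHO-K1 cells · Read-out – % activation, ACh-normalized · Technique – Fluo-8 calcium fluorescence · Dosing – single-point, 3 µM nominal · Incubation – Fluo-8 loading 80 min at 37 °C plus 30 min room temperature · Repeats – singlicate, one well per test compound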
CHRM1 antagonist – antagonists of human M1 muscarinic receptor. P11229. CHO-K1 hM1, Fluo-8 calcium fluorescence, ACh EC80 antagonist. inhibition, % at 3 µM. 360,000 compounds, 1.3% hits. AID 588852;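 active = percent inhibition above its own plate's cutoff, namely the mean of that plate's compound wells plus 3 SD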;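 also: peak over basal fluorescence ratio during 140 s after agonist addition; 0% = ACh EC80 plus DMSO and 100% = DMSO alone without agonist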
* = called active by the depositor; . = no result shown. In the library only some 2.2% were active in any assay of this set; here they are far more common.

SMILES	CHRM5 agonist	CHRM5 antagonist	CHRM1 PAM	CHRM1 agonist	M5 PAM	CHRM1 antagonist
CC1(C)CC(=O)C=C(c2cccc(O)c2)C1=O	1	5	-2	-3	2	3
CC(c1nc2ccccc2[nH]1)n1c(=O)c(-c2cccnc2)nc2ccccc21 (configuration not stated)	3	-18	.	.	18*	.
CCOc1cc(CNc2ccc3c(c2)OCCO3)cc(Br)c1OCC	-1	3	5	-4	0	-1
C[N+]1(C)CC[C@H](OC(=O)[C@@](O)(c2ccccc2)C2CCCC2)C1	-1	99*	-26	-7	-18	100*
CCOC(=O)c1ccc(N2Cc3ccccc3C2=NC(=O)c2ccncc2)cc1	-4	7	0	-7	1	0
CN(C)S(=O)(=O)c1ccc(NC(=O)COC(=O)C2CC3CCCC(C2)C3=O)cc1 (configuration not stated)	-2	9	0	-5	-1	0
Cc1ccc2c(c1C)NC(=O)C21N2CCCC2C(C(=O)c2ccc3ccccc3c2)C12C(=O)Nc1ccccc12 (configuration not stated)	8	6	21	-1	19*	-8
CN1CCN(C(=O)/C(=C\c2ccccc2)c2ccccc2)CC1	-12	24	-26	-6	-30	99*
CC(C)CCN1CCN(Cc2nc(-c3ccccc3)cs2)CC1CCO (configuration not stated)	-5	-15	-13	-16	8	-3
CCCN1CCN(CCCNC(=O)c2cc3c(=O)oc4ccc(C)cc4c3s2)CC1	-7	-7	-6	21*	-3	-1
NC(=O)c1c(NC(=O)c2ccccc2)sc2c1CCc1ccccc1-2	-1	3	-7	0	9	14
CSCC[C@H](NS(=O)(=O)c1ccc(C)cc1)C(=O)N1CCC(C(=O)N[C@H](C(=O)O)c2ccccc2)CC1	2	-1	1	-1	-3	-3
O=C(C[C@H]1C[C@H](C(=O)N2CCCCC2)[C@@]2(CCc3ccccc3)c3[nH]c4cc(-c5ccco5)ccc4c3CCN2C1=O)NCCC1=CCCCC1	3	4	0	-4	-5	-5
CCOC(=O)[C@]12CCC=C1N(Cc1cccc3ccccc13)C(=O)[C@H](CC(=O)NCCCCc1ccccc1)C2	0	0	.	.	0	.
COc1ccc([C@H]2CC(=O)C=C(c3ccc(C(F)(F)F)c(C(F)(F)F)c3)C2)cc1OC	-1	-8	5	-4	20*	-7
O=c1[nH]ccc2c(O)cccc12	32*	7	-10	27*	-16	-22
C/C(=N\NC(=O)c1cc(C)nc2ccccc12)c1ccc([N+](=O)[O-])cc1	-5	7	-7	-7	3	5
COc1ccc(S(=O)(=O)c2cnc3ccc(OC)cc3c2N2CCC3(CC2)OCCO3)cc1	3	12	-19	-1	-18	28*
CCCc1cc(=O)n2c([nH]c3ccccc32)c1C#N	31*	17	-5	14	-13	-5
O=C(c1ccco1)N1N=C(C2CCCCC2)CC1(O)C(F)(F)F (configuration not stated)	-4	22	-13	-13	-13	13
COC(=O)c1ccc(NC(=O)Nc2ccc([N+](=O)[O-])cc2)cc1	4	35*	-11	4	-23	24
COC(=O)c1c(C(=O)OC)c2c(-c3ccccc3)cc3cccc1n32	9	32*	-1	-3	-5	-6
O=C(COC(=O)CCC(=O)c1cccs1)Nc1ccc(F)c(F)c1F	1	-1	4	-2	3	-2
CCc1ccc2c(c1)/C(=C/C(=O)c1cccs1)C(=O)N2	25*	18	17	0	7	0
CS(=O)(=O)c1ccc2nc(NC(=O)Nc3cccc(Cl)c3)sc2c1	9	32*	-14	6	-24	33*
SMILES	CHRM5 agonist	CHRM5 antagonist	CHRM1 PAM	CHRM1 agonist	M5 PAM	CHRM1 antagonist
Cc1onc(-c2c(F)cccc2Cl)c1C(=O)Nc1cc(S(=O)(=O)N2CCCCC2)ccc1O	-2	20	-21	-3	-39	47*
COc1ccc(C(=O)c2sc(Nc3ccccc3)c(C(=O)Nc3ccc(OC)c(OC)c3)c2N)cc1	-1	17	-3	0	-6	-7
CCOC(=O)C1=C(C(=O)OCC)c2ccc(OC)c(OC)c2C1	-2	4	7	-1	13	-4
CCCCC(=O)N(C)c1c(C)nc2ccc(C(=O)NCCOc3ccc(OC)cc3)cn12	0	-9	7	-4	3	-19
Cc1cccc(N2CCN(C(=O)c3ccc(N4CCCC4=O)cc3)CC2)c1C	-3	2	0	-1	-1	-20
NC1=NC[C@H](Cc2ccc(O)cc2)N1CCC12CC3CC(CC(C3)C1)C2	-12	7	-26	-9	-8	37*
CCNS(=O)(=O)c1ccc(NC(=O)Nc2ccc3c(c2)OCO3)cc1	-3	1	-3	-3	8	10
CC(C)(C)OC(=O)NCCCC[C@H](NC(=O)c1nc[nH]c1C(=O)NCc1ccc(CNC(=O)OC(C)(C)C)cc1)C(=O)OC(C)(C)C	2	-5	-3	-5	-7	7
COC(=O)[C@]12CCCCC=C1N(Cc1ccco1)C(=O)[C@H](CC(=O)N1CCCCC1)C2	4	-2	.	.	-4	.
CC1(C)CC2(C)OC2C2(C1)N=NC(=Nc1ccccc1)O2 (configuration not stated)	3	-5	7	-4	2	-6
O=c1cc(-c2ccccc2)oc2cc(O)ccc12	1	2	0	-2	6	-6
CC(C)[C@H](NC(=O)c1cccc(S(=O)(=O)N2CCOCC2)c1)C(=O)OCC(=O)Nc1cccc(Br)c1	0	14	-8	19*	-22	18
CCCc1cc(=O)[nH]c2nnc(SCC(=O)Nc3cccc(NC(C)=O)c3)n12	6	9	16	20*	-2	2

Screens deposited in PubChem BioAssay by The Scripps Research Institute Molecular Screening Center.
